We go through 15 molecules from ChEMBL document CHEMBL5032518, “Discovery of a cryptic site at the interface 2 of TEAD - Towards a new family of YAP/TAZ-TEAD inhibitors” (Eur J Med Chem, 2021).

Data set [1] in a line: Inhibition of TEAD4/Yap1 (unknown origin) interaction measured after 24 hrs by fluorescence polarization assay. Also on record: species or system Homo sapiens.
A further data set concerns HEK293T. Briefly: Inhibition of TEAD (unknown origin) transfected in HEK293T cells assessed as inhibition of TEAD transcriptional activity at 10 uM measured after 16 hrs by luciferase reporter gene assay. To be noted: Homo sapiens. The format is cell-based. In short, it runs like this: (§1)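 HEK293T cells transfected with a TEAD luciferase reporter (8xGTIIC-Luciferase) and treated at 10 µM for 16 h. References were dasatinib at 100 nM and MGH-CP1 at 10 µM. β-Galactosidase activity used both to normalize luciferase and to estimate cytotoxicity; viability also checked visually. At least three independent experiments in biological triplicate; Kruskal-Wallis tests.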
In general terms: A reporter such as luciferase makes a cellular process visible.

Data set [2] addresses T1, Transcriptional enhancer factor TEF-4 (Homo sapiens, UniProt Q15562). Kind of data set: Binding affinity to eGFP-fused human TEAD2 (217 to 447 residues) expressed in CHO-K1 cells by microscale thermophoresis analysis. In short, it runs like this: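 MST on GFP-labeled hTEAD2_217-447 in CHO-K1 cell lysate, MST power 40%. hYAP_50-102 used as control binder. Kd determined; triplicate runs on three independent cell cultures, mean ± SD.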
On the technique in general: In MST a laser heats a spot of the sample, and binding alters the fluorescence response.

A further data set relates to HEK-293T. Kind of data set: Cytotoxicity against human HEK293T cells transfected with TEAD assessed as reduction of beta-galactosidase activity at 10 uM measured after 16 hrs by luciferase reporter gene assay. The format is cell-based. In short, it runs like this: as §1
Data set [3] is described as follows: Inhibition of TEAD (unknown origin) transfected in HEK293T cells assessed as inhibition of TEAD transcriptional activity measured after 24 hrs by luciferase reporter gene assay. The format is cell-based. As to conditions: Homo sapiens, HEK-293T.
Data set [4] is described as follows: Inhibition of TEAD (unknown origin) transfected in HEK293T cells assessed as inhibition of TEAD transcriptional activity measured after 16 hrs by luciferase reporter gene assay. As to conditions: Homo sapiens, HEK-293T. It counts as cell-based. In short, it runs like this:
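HEK293T cells transfected with the 8xGTIIC-Luciferase TEAD reporter. Dose-response curves used to derive IC50, with luciferase normalized to β-galactosidase.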

Data set [5] relates to MDA-MB-231. Briefly: Inhibition of YAP/TAZ-TEAD interaction in human MDA-MB-231 cells assessed as reduction in AXL protein expression at 10 uM measured after 48 hrs by western blot analysis. It counts as cell-based. In short, it runs like this: (§2)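 MDA-MB-231 cells grown in DMEM with 0.2% heat-inactivated FBS and 2 mM L-glutamine, and exposed to 10 µM for 48 h, with dasatinib at 100 nM as control. Total extracts prepared in RIPA-based buffer with protease/phosphatase inhibitors, then Western blot. At least three independent experiments in biological triplicate.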
For orientation: In western blotting, separated proteins are transferred to a membrane and probed.

Data set [6] has as its system MDA-MB-231. Briefly: Inhibition of YAP/TAZ-TEAD interaction in human MDA-MB-231 cells assessed as reduction in CTGF protein expression at 10 uM measured after 48 hrs by western blot analysis. It counts as cell-based. In a few lines:
as §2

For data set [7], the system named is MDA-MB-231. Kind of data set: Inhibition of YAP/TAZ-TEAD interaction in human MDA-MB-231 cells assessed as reduction in Cyr61 protein expression at 10 uM measured after 48 hrs by western blot analysis. The format is cell-based. In short, it runs like this: as §2
Data set [8] relates to MDA-MB-231. Kind of data set: Inhibition of YAP/TAZ-TEAD interaction in human MDA-MB-231 cells assessed as reduction in Survivin protein expression at 10 uM measured after 48 hrs by western blot analysis. The format is cell-based. In a few lines: as §2
In data set [9] the test system is MDA-MB-231. Kind of data set: Inhibition of YAP/TAZ-TEAD interaction in human MDA-MB-231 cells assessed as reduction in AXL mRNA expression at 10 uM measured after 24 hrs by qRT-PCR analysis. It counts as cell-based. In short, it runs like this:
(§3)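 MDA-MB-231 cells exposed to 10 µM for 24 h, with DMSO and dasatinib (100 nM) as controls. Total RNA purified, integrity checked on agarose gel. RT-qPCR with gene-specific primers; relative expression by 2^-ΔΔCt normalized to MAN2B1. At least triplicates; Kruskal-Wallis tests.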

In data set [10] the test system is MDA-MB-231. Kind of data set: Inhibition of YAP/TAZ-TEAD interaction in human MDA-MB-231 cells assessed as reduction in CTGF mRNA expression at 10 uM measured after 24 hrs by qRT-PCR analysis. It counts as cell-based. In short, it runs like this:
as §3

Data set [11] concerns MDA-MB-231. Briefly: Inhibition of YAP/TAZ-TEAD interaction in human MDA-MB-231 cells assessed as reduction in Cyr61 mRNA expression at 10 uM measured after 24 hrs by qRT-PCR analysis. It counts as cell-based. In a few lines:
as §3

In data set [12] the test system is MDA-MB-231. Kind of data set: Antiproliferative activity against human MDA-MB-231 cells assessed as reduction in cell proliferation at 5 uM measured after 48 hrs by IncuCyte live-cell imaging assay. It counts as functional. In a few lines: (§4)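 MDA-MB-231 cells plated in triplicate at low density (2.5 × 10³ cells/well) in low serum (0.2%). Test agent added at several concentrations 24 h after plating. Cell number tracked by live-cell imaging every 3 h for up to 72 h; independent triplicates, mean ± SD, n = 3.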

Data set [13] has as its system MDA-MB-231. Briefly: Antiproliferative activity against human MDA-MB-231 cells assessed as reduction in cell proliferation at 10 uM measured after 48 hrs by IncuCyte live-cell imaging assay. The format is functional. In a few lines:
as §4

Data set [14] deals with HeLa. Kind of data set: Inhibition of YAP/TAZ-TEAD interaction in human HeLa cells assessed as reduction in AXL protein expression at 10 uM measured after 48 hrs by western blot analysis. The format is cell-based.
The test system of data set [15] is HeLa. Kind of data set: Inhibition of YAP/TAZ-TEAD interaction in human HeLa cells assessed as reduction in CTGF protein expression at 10 uM measured after 48 hrs by western blot analysis. It counts as cell-based.
Data set [16] deals with HeLa. Briefly: Inhibition of YAP/TAZ-TEAD interaction in human HeLa cells assessed as reduction in Cyr61 protein expression at 10 uM measured after 48 hrs by western blot analysis. The format is cell-based.
Data set [17] concerns HeLa. Kind of data set: Inhibition of YAP/TAZ-TEAD interaction in human HeLa cells assessed as reduction in Survivin protein expression at 10 uM measured after 48 hrs by western blot analysis. The format is cell-based.
The test system of data set [18] is HeLa. Briefly: Inhibition of YAP/TAZ-TEAD interaction in human HeLa cells assessed as reduction in AXL mRNA expression at 10 uM measured after 24 hrs by qRT-PCR analysis. It counts as cell-based.
Data set [19] deals with HeLa. Kind of data set: Inhibition of YAP/TAZ-TEAD interaction in human HeLa cells assessed as reduction in CTGF mRNA expression at 10 uM measured after 24 hrs by qRT-PCR analysis. The format is cell-based.
Data set [20] relates to HeLa. Briefly: Inhibition of YAP/TAZ-TEAD interaction in human HeLa cells assessed as reduction in Cyr61 mRNA expression at 10 uM measured after 24 hrs by qRT-PCR analysis. The format is cell-based.
Data set [21] concerns SH-SY5Y. Briefly: Effect on AXL protein expression in human SH-SY5Y cells lacking YAP/TAZ expression at 10 uM measured after 48 hrs by western blot analysis. It counts as functional, cell-based.
Data set [22] concerns SH-SY5Y. Kind of data set: Effect on CTGF protein expression in human SH-SY5Y cells lacking YAP/TAZ expression at 10 uM measured after 48 hrs by western blot analysis. It counts as functional, cell-based.
Data set [23] has as its system SH-SY5Y. Briefly: Effect on Cyr61 protein expression in human SH-SY5Y cells lacking YAP/TAZ expression at 10 uM measured after 48 hrs by western blot analysis. The format is functional, cell-based.
Data set [24] relates to SH-SY5Y. Kind of data set: Effect on Survivin protein expression in human SH-SY5Y cells lacking YAP/TAZ expression at 10 uM measured after 48 hrs by western blot analysis. The format is functional, cell-based.
The subject of data set [25] is SH-SY5Y. Kind of data set: Effect on AXL mRNA expression in human SH-SY5Y cells lacking YAP/TAZ expression at 10 uM measured after 24 hrs by qRT-PCR analysis. The format is functional, cell-based.
Data set [26] deals with SH-SY5Y. Kind of data set: Effect on CTGF mRNA expression in human SH-SY5Y cells lacking YAP/TAZ expression at 10 uM measured after 24 hrs by qRT-PCR analysis. It counts as functional, cell-based.
In data set [27] the test system is SH-SY5Y. Briefly: Effect on Cyr61 mRNA expression in human SH-SY5Y cells lacking YAP/TAZ expression at 10 uM measured after 24 hrs by qRT-PCR analysis. The format is functional, cell-based.
In data set [28] the target is T1, Transcriptional enhancer factor TEF-4. Kind of data set: Binding affinity to external surface of N-terminal His6-tagged human TEAD2 (217 to 447 residues) expressed in Escherichia coli BL21(DE3) assessed as melting temperature by Nano Differential scanning fluorometry. In a few lines:
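Thermal stability of hTEAD2_217-447 measured by NanoDSF, which reads intrinsic aromatic-residue fluorescence, with and without ligand.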

The source made the active and inactive calls. The rule behind the calls is not given here.

Usually EC50 stands for the concentration giving half of the maximal effect. As usually defined, the inhibition is the share of the control response that was lost under treatment. By Kd is commonly meant the constant that tells how readily two partners part at equilibrium. As usually defined, the IC50 is the concentration needed to halve the response being measured.

T1 sequence (Q15562 whole entry, the tested form may be a part): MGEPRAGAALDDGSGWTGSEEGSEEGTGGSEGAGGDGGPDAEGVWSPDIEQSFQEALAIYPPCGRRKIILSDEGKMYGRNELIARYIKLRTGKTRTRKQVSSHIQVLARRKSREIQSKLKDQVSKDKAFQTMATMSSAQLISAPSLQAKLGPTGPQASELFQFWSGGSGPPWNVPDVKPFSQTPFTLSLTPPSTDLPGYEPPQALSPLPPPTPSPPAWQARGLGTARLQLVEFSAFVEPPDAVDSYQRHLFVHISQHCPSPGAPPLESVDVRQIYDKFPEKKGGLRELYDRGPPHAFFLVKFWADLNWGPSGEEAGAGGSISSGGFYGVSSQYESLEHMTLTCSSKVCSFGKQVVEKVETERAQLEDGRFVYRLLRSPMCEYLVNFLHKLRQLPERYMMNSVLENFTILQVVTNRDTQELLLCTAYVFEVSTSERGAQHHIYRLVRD

In the case of `O=C(CCl)c1ccccc1Nc1cccc(C(F)(F)F)c1`, in data set [1], it took 5.9 µM to reach a half-maximal effect (EC50).
Consider `O=C(O)CCn1cc(C(=O)NCc2ccccc2)c(-c2ccc(Cl)c(Cl)c2)n1`, for which the inhibition entry in the data set with HEK293T is “inactive”.
Take `O=C(O)CCCn1cc(C(=O)NCc2ccccc2)c(-c2ccc(Cl)c(Cl)c2)n1`: the equilibrium dissociation constant (Kd) in data set [2] was 4.6 µM. Besides, the inhibition result in the data set with HEK293T is “inactive”.
Regarding `NCCn1cc(C(=O)NCc2ccccc2)c(-c2ccc(Cl)c(Cl)c2)n1`, in the data set on HEK-293T, the Activity entry is “Toxic”.
The same measure, in the same setting: the same measure for `NCCCCn1cc(C(=O)NCc2ccccc2)c(-c2ccc(Cl)c(Cl)c2)n1`: “Toxic”.
Consider `Nc1nonc1-n1nnc(C(=O)N/N=C2\C(=O)Nc3ccccc32)c1-c1ccc(Cl)c(Cl)c1`, for which the IC50 in data set [3] was 6.5 µM.
`CCOC(=O)c1cn(CCCN)nc1-c1ccc(Cl)c(Cl)c1`: the inhibition entry in the data set with HEK293T is “Active”.
On to `CCOC(=O)c1cn(CCCCN)nc1-c1ccc(Cl)c(Cl)c1`, for which the Kd in [2] worked out at 35 µM. The inhibition entry with HEK293T, in the data set with MDA-MB-231 [5], in the data set with MDA-MB-231 [6], in the data set on MDA-MB-231 [7], in the data set on MDA-MB-231 [8] and in the data set with MDA-MB-231 [9] was “Active” throughout. For the same molecule, the inhibition result with MDA-MB-231 [10], in the data set on MDA-MB-231 [11], in the data set on HeLa [14], with HeLa [15], in the data set on HeLa [16] and in the data set with HeLa [17] was “Active” in each case. Moreover, the inhibition result in the data set on HeLa [18], in the data set with HeLa [19] and in the data set with HeLa [20] was “Active” in each case. For the same molecule, the IC50 in [4] worked out at 4.5 µM. For the same molecule, in the data set on MDA-MB-231 [12], the inhibition at 5 µM was found to be 40%. Further, the inhibition at 10 µM with MDA-MB-231 [13] worked out at 60%. The outcome in the data set with SH-SY5Y [21], with SH-SY5Y [22], in the data set on SH-SY5Y [23], in the data set on SH-SY5Y [24], in the data set on SH-SY5Y [25] and in the data set with SH-SY5Y [26] was inactive. Besides, the outcome in the data set on SH-SY5Y [27] was inactive.
As to `O=C(O)CCCn1cc(C(=O)NCCc2ccccc2)c(-c2ccc(Cl)c(Cl)c2)n1`, the inhibition entry with HEK293T is “inactive”.
For `NCCCCn1cc(C(=O)NCCc2ccccc2)c(-c2ccc(Cl)c(Cl)c2)n1`, the Activity entry in the data set on HEK-293T is on record as “Toxic”.
Turning to `O=C(O)c1cccnc1Nc1cccc(C(F)(F)F)c1`, in data set [28], the Tm was found to be 50.3 °C.
For `COc1ccc2c(c1)/C(=N/NC(=O)c1nnn(-c3ccccc3N)c1-c1ccc(Cl)c(Cl)c1)C(=O)N2`, the IC50 in data set [3] was found to be 1.7 µM.
With `NCCCn1cc(C(=O)NCc2ccccc2)c(-c2ccc(Cl)c(Cl)c2)n1`, the Activity entry with HEK-293T is “Toxic”.
With `O=C(O)CCn1cc(C(=O)NCCc2ccccc2)c(-c2ccc(Cl)c(Cl)c2)n1`, in data set [2], the Kd was determined as 5.1 µM. In addition, in the data set with HEK293T, the inhibition entry was “inactive”.
`NCCCn1cc(C(=O)NCCc2ccccc2)c(-c2ccc(Cl)c(Cl)c2)n1`: the Activity entry in the data set with HEK-293T is listed as “Toxic”.
